Experiment [1] addresses Serine/threonine-protein kinase B-raf (Homo sapiens, UniProt P15056). The experiment is described as follows: Inhibition of human wild type BRAF using myelin basic protein as substrate in presence of [gamma-33P]ATP incubated for 40 mins by scintillation counting method. An outline of the steps:
(§1)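 Radiometric kinase assay run at Reaction Biology. Kinase (5−10 mU) in 25 mM Tris pH 7.5, 0.02 mM EGTA, 10 mM magnesium acetate with 0.66 mg/mL myelin basic protein and [γ-33P]ATP at 1 μM ATP. Reaction started with Mg-ATP and run 40 min at room temperature, then stopped with 3% phosphoric acid. Spotted on P30 filtermat, washed, scintillation counted.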

For experiment [2], the target named is RAF proto-oncogene serine/threonine-protein kinase (Homo sapiens, UniProt P04049). The experiment is described as follows: Inhibition of human wild type CRAF using myelin basic protein as substrate in presence of [gamma-33P]ATP incubated for 40 mins by scintillation counting method.
Experiment [3] has as its target Serine/threonine-protein kinase B-raf (Homo sapiens, UniProt P15056, V600E). The experiment is described as follows: Inhibition of human BRAF V600E mutant using myelin basic protein as substrate in presence of [gamma-33P]ATP incubated for 40 mins by scintillation counting method. An outline of the steps:
as §1

The test system of experiment [4] is Panel melanoma (Carcinoma cell lines). The experiment is described as follows: cells. The conditions noted are these: Homo sapiens, 48 h, read-out: INH.

A word on the IC50: it is the concentration needed to halve the response being measured.

Sequence of Serine/threonine-protein kinase B-raf (Homo sapiens, UniProt P15056) (P15056 whole entry): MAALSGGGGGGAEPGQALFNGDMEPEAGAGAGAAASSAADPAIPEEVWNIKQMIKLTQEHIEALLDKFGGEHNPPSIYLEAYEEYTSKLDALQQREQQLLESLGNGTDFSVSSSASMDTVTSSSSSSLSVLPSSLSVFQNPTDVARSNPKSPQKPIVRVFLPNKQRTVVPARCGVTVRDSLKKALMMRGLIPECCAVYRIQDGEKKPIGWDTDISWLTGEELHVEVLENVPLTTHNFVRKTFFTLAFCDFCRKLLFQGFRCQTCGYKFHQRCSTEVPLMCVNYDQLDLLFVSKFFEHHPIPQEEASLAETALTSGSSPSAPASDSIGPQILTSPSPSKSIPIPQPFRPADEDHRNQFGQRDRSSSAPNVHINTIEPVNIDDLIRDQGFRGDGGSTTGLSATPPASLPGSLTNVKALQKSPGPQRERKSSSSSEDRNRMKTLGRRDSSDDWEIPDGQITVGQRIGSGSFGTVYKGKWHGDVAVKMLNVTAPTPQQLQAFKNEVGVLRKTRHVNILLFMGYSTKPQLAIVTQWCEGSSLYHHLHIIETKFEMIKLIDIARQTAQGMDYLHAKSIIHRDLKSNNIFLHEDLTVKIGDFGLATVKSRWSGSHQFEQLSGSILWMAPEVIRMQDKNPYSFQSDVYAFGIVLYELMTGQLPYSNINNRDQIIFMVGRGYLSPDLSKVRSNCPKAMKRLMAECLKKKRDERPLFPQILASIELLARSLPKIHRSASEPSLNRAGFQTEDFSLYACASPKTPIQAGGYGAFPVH
Sequence of Serine/threonine-protein kinase B-raf (Homo sapiens, UniProt P15056, V600E) (P15056 2-766 V600E limits assumed): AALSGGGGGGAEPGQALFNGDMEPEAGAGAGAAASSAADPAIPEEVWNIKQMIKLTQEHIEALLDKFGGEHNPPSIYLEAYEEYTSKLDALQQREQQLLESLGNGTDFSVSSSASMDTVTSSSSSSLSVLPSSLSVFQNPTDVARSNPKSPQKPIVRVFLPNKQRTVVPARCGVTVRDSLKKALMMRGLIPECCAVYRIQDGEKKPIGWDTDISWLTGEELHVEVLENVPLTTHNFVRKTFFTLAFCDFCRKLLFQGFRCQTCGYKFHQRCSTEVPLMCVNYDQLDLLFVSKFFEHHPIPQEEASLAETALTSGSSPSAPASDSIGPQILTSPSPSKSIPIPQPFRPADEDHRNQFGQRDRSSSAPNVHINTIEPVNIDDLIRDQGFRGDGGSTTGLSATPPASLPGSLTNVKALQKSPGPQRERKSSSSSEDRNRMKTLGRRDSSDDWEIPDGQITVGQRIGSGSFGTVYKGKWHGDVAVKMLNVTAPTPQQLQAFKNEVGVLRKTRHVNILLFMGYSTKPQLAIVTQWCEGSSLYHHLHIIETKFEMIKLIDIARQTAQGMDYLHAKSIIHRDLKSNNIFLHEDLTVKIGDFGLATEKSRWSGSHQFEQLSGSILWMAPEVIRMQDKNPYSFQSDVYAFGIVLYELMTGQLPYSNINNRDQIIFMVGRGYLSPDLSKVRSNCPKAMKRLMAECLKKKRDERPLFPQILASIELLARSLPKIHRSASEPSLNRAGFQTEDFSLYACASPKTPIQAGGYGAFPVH
Sequence of RAF proto-oncogene serine/threonine-protein kinase (P04049 whole entry): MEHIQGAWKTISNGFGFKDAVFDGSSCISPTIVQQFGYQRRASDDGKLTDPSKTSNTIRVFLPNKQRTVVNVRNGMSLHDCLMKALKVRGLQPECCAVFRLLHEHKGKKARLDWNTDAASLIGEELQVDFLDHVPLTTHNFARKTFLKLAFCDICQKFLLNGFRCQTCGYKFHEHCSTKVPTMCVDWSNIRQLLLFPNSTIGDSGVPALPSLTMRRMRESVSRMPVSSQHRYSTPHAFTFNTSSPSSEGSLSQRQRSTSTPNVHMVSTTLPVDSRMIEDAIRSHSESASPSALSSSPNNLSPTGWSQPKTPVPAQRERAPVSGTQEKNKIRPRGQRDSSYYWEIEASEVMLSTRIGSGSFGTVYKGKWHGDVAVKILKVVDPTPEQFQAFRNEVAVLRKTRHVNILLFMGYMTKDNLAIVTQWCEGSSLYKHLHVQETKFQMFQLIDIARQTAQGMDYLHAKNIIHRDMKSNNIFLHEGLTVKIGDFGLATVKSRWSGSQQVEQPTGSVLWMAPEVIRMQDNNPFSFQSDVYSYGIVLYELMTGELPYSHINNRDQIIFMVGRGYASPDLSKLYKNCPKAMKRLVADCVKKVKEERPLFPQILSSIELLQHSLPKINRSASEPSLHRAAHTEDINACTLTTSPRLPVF

Regarding `COc1cccc(-c2nc3sccn3c2-c2ccnc(NCCN3CCNS3(=O)=O)n2)c1`, the IC50 in experiment [1] was determined as 20.3 nM; in experiment [2], 5.61 nM; in experiment [3] it was 10.5 nM.

Regarding `O=S1(=O)NCCCN1CCNc1nccc(-c2c(-c3cccc(O)c3)nc3sccn23)n1`, the half-maximal inhibitory concentration (IC50) in experiment [1] came to 9.56 nM; in experiment [2] it was 7.21 nM; in experiment [3], 5.21 nM.

Take `COc1ccc(-c2nc3sccn3c2-c2ccnc(NCCNS(=O)(=O)c3ccc(OC)cc3)n2)cc1`: the values for the IC50 in experiment [1], in experiment [2] and in experiment [3] were 9890 nM, 24300 nM and 26300 nM, respectively.

`COc1cccc(-c2nc3sccn3c2-c2ccnc(NCCNS(=O)(=O)c3ccc(F)cc3)n2)c1`: the 50% inhibitory concentration (IC50) amounted to 522 nM in experiment [1], 100 nM in experiment [2] and 115 nM in experiment [3].

Regarding `COc1cccc(-c2nc3sccn3c2-c2ccnc(NCCNS(=O)(=O)c3ccccc3)n2)c1`, the concentration for half-maximal inhibition (IC50) in experiment [1] stood at 941 nM; in experiment [2] it was 220 nM; in experiment [3], 120 nM.

For `COc1cccc(-c2nc3sccn3c2-c2ccnc(NCCCNS(=O)(=O)c3ccccc3)n2)c1`, the IC50 in experiment [1] was found to be 721 nM; in experiment [2], 129 nM; in experiment [3], 109 nM.

As to `COc1cccc(-c2nc3sccn3c2-c2ccnc(NCCCNS(=O)(=O)c3ccc4ccccc4c3)n2)c1`, the IC50 in experiment [1] was determined as 842 nM; in experiment [2] it was 172 nM; in experiment [3], 165 nM.

Regarding `O=S(=O)(NCCNc1nccc(-c2c(-c3ccccc3)nc3sccn23)n1)c1ccc(O)cc1`, the 50% inhibitory concentration (IC50) in experiment [1] was 97 nM; in experiment [2], 75 nM; in experiment [3], 65 nM.

For `COc1cccc(-c2nc3sccn3c2-c2ccnc(NCCNS(=O)(=O)c3cccc(F)c3)n2)c1`, the results for the concentration for half-maximal inhibition (IC50) in experiment [1], in experiment [2] and in experiment [3] were 561 nM, 106 nM and 112 nM, respectively.

As for `COc1cccc(-c2nc3sccn3c2-c2ccnc(NCCN3CC(C)(C)NS3(=O)=O)n2)c1`, the values for the half-inhibitory concentration (IC50) in experiment [1], in experiment [2] and in experiment [3] were 13.7 nM, 5.63 nM and 8.65 nM, respectively.

In the case of `COc1cccc(-c2nc3sccn3c2-c2ccnc(NCCN3CCN(Cc4ccccc4)S3(=O)=O)n2)c1`, the IC50 stood at 17.3 nM in experiment [1], 4.32 nM in experiment [2] and 8.36 nM in experiment [3].

For `Cc1ccc(S(=O)(=O)NCCCNc2nccc(-c3c(-c4ccccc4)nc4sccn34)n2)cc1`, the half-inhibitory concentration (IC50) in experiment [1] is 521 nM; in experiment [2] it was 201 nM; in experiment [3], 85.3 nM.

For the compound `COc1cccc(-c2nc3sccn3c2-c2ccnc(NCCCNS(=O)(=O)c3ccc(C)cc3)n2)c1`, the half-maximal inhibitory concentration (IC50) in experiment [1] was determined as 894 nM; in experiment [2] it was 209 nM; in experiment [3] it was 168 nM.

For `COc1cccc(-c2nc3sccn3c2-c2ccnc(NCCN3CCCNS3(=O)=O)n2)c1`, the IC50 turned out to be 18.1 nM in experiment [1], 7.22 nM in experiment [2] and 9.96 nM in experiment [3].

In the case of `Cc1ccc(S(=O)(=O)NCCNc2nccc(-c3c(-c4ccc(O)cc4)nc4sccn34)n2)cc1`, the IC50 in experiment [1] was 11300 nM; in experiment [2] it was 16500 nM; in experiment [3], 21300 nM.

In the case of `O=S(=O)(NCCCNc1nccc(-c2c(-c3cccc(O)c3)nc3sccn23)n1)c1ccccc1`, the IC50 in experiment [1] was found to be 29 nM; in experiment [2], 23 nM; in experiment [3] it was 20 nM.

In the case of `Cc1ccc(S(=O)(=O)NCCNc2nccc(-c3c(-c4ccccc4)nc4sccn34)n2)cc1`, the IC50 in experiment [1] turned out to be 623 nM; in experiment [2] it was 251 nM; in experiment [3], 89.3 nM.

On to `COc1cccc(-c2nc3sccn3c2-c2ccnc(NCCN3CCCN(C(=O)OC(C)(C)C)S3(=O)=O)n2)c1`, for which the IC50 stood at 23.3 nM in experiment [1], 11.2 nM in experiment [2] and 12.6 nM in experiment [3].

With `CC1(C)CN(CCNc2nccc(-c3c(-c4cccc(O)c4)nc4sccn34)n2)S(=O)(=O)N1`, the figures for the IC50 in experiment [1], in experiment [2] and in experiment [3] were 10.3 nM, 4.26 nM and 6.35 nM, respectively. Further, the inhibition at 10 µM in experiment [4] was 79.7%.

With `O=S(=O)(NCCNc1nccc(-c2c(-c3ccc(O)cc3)nc3sccn23)n1)c1ccc(O)cc1`, the figures for the IC50 in experiment [1], in experiment [2] and in experiment [3] were 9710 nM, 19400 nM and 25100 nM, respectively.

Consider `Cc1ccc(S(=O)(=O)NCCNc2nccc(-c3c(-c4cccc(O)c4)nc4sccn34)n2)cc1`, for which the results for the concentration for half-maximal inhibition (IC50) in experiment [1], in experiment [2] and in experiment [3] were 64 nM, 62 nM and 55 nM, respectively.

As to `COc1ccc(S(=O)(=O)NCCCNc2nccc(-c3c(-c4ccccc4)nc4sccn34)n2)cc1`, the IC50 in experiment [1] was 299 nM; in experiment [2] it was 98.3 nM; in experiment [3], 66.1 nM.

`O=S(=O)(NCCNc1nccc(-c2c(-c3cccc(O)c3)nc3sccn23)n1)c1ccccc1`: the IC50 in experiment [1] came out at 35 nM; in experiment [2], 21 nM; in experiment [3], 19 nM.

Consider `COc1cccc(-c2nc3sccn3c2-c2ccnc(NCCCNS(=O)(=O)c3ccc(F)cc3)n2)c1`, for which the values for the 50% inhibitory concentration (IC50) in experiment [1], in experiment [2] and in experiment [3] were 430 nM, 95.2 nM and 90.3 nM, respectively. For the same compound, the inhibition at 10 µM in experiment [4] came to 101%.

As to `COc1cccc(-c2nc3sccn3c2-c2ccnc(NCCN3CCCN(C)S3(=O)=O)n2)c1`, the IC50 in experiment [1] turned out to be 8.26 nM; in experiment [2], 2.33 nM; in experiment [3], 2.62 nM.

As to `COc1ccc(-c2nc3sccn3c2-c2ccnc(NCCNS(=O)(=O)c3ccc(F)cc3)n2)cc1`, the IC50 stood at 9210 nM in experiment [1], 32200 nM in experiment [2] and 13200 nM in experiment [3].

For the compound `O=S1(=O)NCCN1CCNc1nccc(-c2c(-c3cccc(O)c3)nc3sccn23)n1`, the IC50 worked out at 7.25 nM in experiment [1], 6.32 nM in experiment [2] and 4.56 nM in experiment [3].

`O=S(=O)(NCCNc1nccc(-c2c(-c3ccccc3)nc3sccn23)n1)c1ccc(F)cc1`: the IC50 in experiment [1] worked out at 375 nM; in experiment [2], 112 nM; in experiment [3], 69.1 nM.

As to `COc1cccc(-c2nc3sccn3c2-c2ccnc(NCCNS(=O)(=O)c3ccc(C)cc3)n2)c1`, the IC50 was 987 nM in experiment [1], 163 nM in experiment [2] and 177 nM in experiment [3].

Regarding `Cc1ccc(S(=O)(=O)NCCCNc2nccc(-c3c(-c4cccc(O)c4)nc4sccn34)n2)cc1`, the IC50 in experiment [1] is 18 nM; in experiment [2], 13 nM; in experiment [3], 9 nM.

In the case of `O=S1(=O)N(CCNc2nccc(-c3c(-c4cccc(O)c4)nc4sccn34)n2)CCN1Cc1ccccc1`, the 50% inhibitory concentration (IC50) in experiment [1] stood at 15.5 nM; in experiment [2] it was 3.91 nM; in experiment [3], 7.25 nM.

As for `COc1ccc(-c2nc3sccn3c2-c2ccnc(NCCNS(=O)(=O)c3cccc4ccccc34)n2)cc1`, the half-inhibitory concentration (IC50) in experiment [1] was 20800 nM; in experiment [2] it was 28900 nM; in experiment [3], greater than 35000 nM.

Regarding `CC(C)(C)OC(=O)N1CCCN(CCNc2nccc(-c3c(-c4cccc(O)c4)nc4sccn34)n2)S1(=O)=O`, the half-inhibitory concentration (IC50) in experiment [1] was found to be 11.2 nM; in experiment [2], 9.98 nM; in experiment [3], 9.57 nM.

Consider `O=S(=O)(NCCCNc1nccc(-c2c(-c3ccccc3)nc3sccn23)n1)c1ccc(F)cc1`, for which the figures for the IC50 in experiment [1], in experiment [2] and in experiment [3] were 276 nM, 87.8 nM and 57.7 nM, respectively. For the same compound, in experiment [4], the inhibition at 10 µM amounted to 59.7%.

For the compound `COc1cccc(-c2nc3sccn3c2-c2ccnc(NCCN3CCN(C)S3(=O)=O)n2)c1`, the IC50 turned out to be 6.12 nM in experiment [1], 2.52 nM in experiment [2] and 1.51 nM in experiment [3].

`COc1ccc(S(=O)(=O)NCCCNc2nccc(-c3c(-c4cccc(OC)c4)nc4sccn34)n2)cc1`: the half-maximal inhibitory concentration (IC50) in experiment [1] came out at 589 nM; in experiment [2] it was 164 nM; in experiment [3], 156 nM.

Turning to `COc1ccc(S(=O)(=O)NCCNc2nccc(-c3c(-c4cccc(OC)c4)nc4sccn34)n2)cc1`, the IC50 in experiment [1] amounted to 745 nM; in experiment [2], 151 nM; in experiment [3], 160 nM.

Values taken from ChEMBL document CHEMBL5046217, “Discovery of New Imidazo[2,1-b]thiazole Derivatives as Potent Pan-RAF Inhibitors with Promising In Vitro and In Vivo Anti-melanoma Activity” (J Med Chem, 2021).
